# Assay outcomes deposited in PubChem BioAssay by several laboratories.
# GSK3A inh: human GSK-3 alpha kinase inhibition; 0.1% of 320,000 active; ADP-Glo luminescence, 60 min; AID 2650; inhibition, % at 10 µM; P49840;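 active = more than half of replicates show inhibition above 20%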;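 also: GST-tagged GSK-3 alpha with peptide substrate and 25 µM ATP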
# Target sequence (P49840 whole entry, looked up): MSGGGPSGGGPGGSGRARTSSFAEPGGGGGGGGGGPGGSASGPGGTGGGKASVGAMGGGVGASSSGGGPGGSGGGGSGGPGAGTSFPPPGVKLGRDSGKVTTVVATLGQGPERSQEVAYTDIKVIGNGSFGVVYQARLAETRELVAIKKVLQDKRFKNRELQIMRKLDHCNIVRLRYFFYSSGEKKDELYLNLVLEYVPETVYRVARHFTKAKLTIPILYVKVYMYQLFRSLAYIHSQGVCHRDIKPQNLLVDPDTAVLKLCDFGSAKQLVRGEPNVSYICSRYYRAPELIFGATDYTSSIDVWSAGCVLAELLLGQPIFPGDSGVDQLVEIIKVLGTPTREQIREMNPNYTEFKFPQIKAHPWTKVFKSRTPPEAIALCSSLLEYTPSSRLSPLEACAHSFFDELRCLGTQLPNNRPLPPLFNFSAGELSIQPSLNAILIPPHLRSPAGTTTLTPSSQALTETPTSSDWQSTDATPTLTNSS
# AI-2 QS modul: modulates the Vibrio harveyi AI-2 quorum sensing system. Vibrio harveyi JMH597 AI-2 luminescence/OD600 ratio, 9 h; hits give low values; strain lacks LuxN and CqsS sensors; 0 = neutral-control median. activity change, % at 7.5 µM. 0.4% of 300,000 active; in the data active = activity change below about -75%, passing the limit was not always enough;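 also: luminescence divided by OD600 gain over 9 h not by final OD600 alone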
# STK33 kinase inh: human STK33 kinase inhibition; Q9BYT3; purified STK33, MBP phosphorylation, ADP-Glo luminescence; inhibition, % at 10 µM; 0.073% of 320,000 active;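 active = inhibition at or above 25%, using the most active replicate where run in duplicate; inactive = inhibition below 25%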
# CR mimetic SO: caloric restriction mimetics inhibiting age-related superoxide in yeast | 0.18% of 330,000 active | AID 2690 | S. cerevisiae aged cells, superoxide DHE fluorescence; hits give low values | superoxide response (% of plate mean), % at 10 µM;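 active = superoxide response under a set limit, about three screen SD below normal, cut at about 65% in these data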;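 also: yeast aged for seven days with compound at 30 °C before DHE staining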
# GSK3B inh: human GSK3beta kinase inhibition. AID 2097. activity score (negative = inhibition), % at 10 µM. GST-GSK3beta kinase, ADP-Glo luminescence, 60 min; hits give low values. 0.038% of 300,000 active;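 active = more than half of replicate wells score below -50%, meaning over 50% inhibition versus plate controls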
#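 Assay system: GST-tagged human GSK3beta kinase, cell-free; Input: 1.6 ng GSK3beta; Medium: Tris/MgCl2 kinase buffer; Timing: 60 min enzyme reaction, room temperature; Signal: ADP-Glo luminescence quantifying ADP generated by kinase; Evaluation: score relative to plate controls; Benchmarks: DMSO neutral wells and GW8510 at 20 µM as positive.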
# PolyA inhibitor: blocks polyadenylation in yeast reporter cells; 0.02% of 300,000 active; S. cerevisiae SKY197-pL101 polyadenylation reporter, beta-gal luminescence; efflux-impaired pdr1/pdr3 knockout yeast; score 100 = 6 SD above DMSO; activity score, % at 12 µM;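 active = lowest replicate activity score at least 50, where 100 means six control SD above control mean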;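 also: yeast exposed to compound for 9 h at 30 °C; higher score means more reporter readthrough which indicates perturbed polyadenylation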
# JMH597 growth: retest: inhibitors of Vibrio harveyi JMH597 growth. 1% of 750 active. shares compounds with AI-2 QS modul. AID 2726. OD600 absorbance, 9 h; lacks LuxN and CqsS sensors. growth inhibition, % at 7.5 µM;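 active = every replicate shows growth inhibition above 50%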
# BB721 lum counter: retest counter-screen: lowers luminescence of constitutive-QS Vibrio harveyi BB721; shares compounds with AI-2 QS modul; 9 h; 95% of 750 active; inhibition, % at 7.5 µM;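 active = inhibition above about 80% in every replicate, not just on average, limit read from the data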
# BB721 growth: retest: inhibitors of Vibrio harveyi BB721 growth; shares compounds with AI-2 QS modul; OD600 absorbance, 9 h; growth inhibition, % at 7.5 µM; 3% of 750 active; AID 2728;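 active = every replicate shows growth inhibition above 50%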
# JMH597 AI-2 mod: Vibrio harveyi AI-2 signaling luminescence modulation – JMH597 strain, confirmation; 97% of 750 active; Vibrio harveyi JMH597 AI-2 quorum sensing luminescence, 9 h; luxN and CqsS knockout, AI-2 only; shares compounds with AI-2 QS modul; inhibition, % at 7.5 µM;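 active = every replicate shows more than 75% inhibition of signal versus neutral control wells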
# A number is an active result; 0 = inactive; ? = inconclusive; - = no result given. This is a sample that favours compounds with a hit; in the whole collection about 0.72% have one here.
SMILES,GSK3A inh,AI-2 QS modul,STK33 kinase inh,CR mimetic SO,GSK3B inh,PolyA inhibitor,JMH597 growth,BB721 lum counter,BB721 growth,JMH597 AI-2 mod
CCOC(=O)CNC(=O)c1cccs1,0,0,0,0,0,0,-,-,-,-
ClC(CCN1CCN(Cc2ccccc2)CC1)c1ccccc1 (stereo not given),0,0,0,0,0,0,-,-,-,-
O=C(Cn1nnc2ccccc2c1=O)Nc1ccc2c(c1)CCC2,0,-93.9,0,0,0,0,0,99.4,0,99.5
Cc1nc(SCC(=O)Nc2ccc3[nH]c(=O)[nH]c3c2)nc(C)c1C,0,-,0,0,-,-,-,-,-,-
CN(C)S(=O)(=O)c1ccc(NC(=O)COc2ncnc3c2cnn3-c2ccccc2)cc1,0,?,0,0,0,0,0,90.7,0,94.7
O=S(=O)(c1ccc(Br)s1)n1cccn1,0,-91.5,0,0,0,0,0,98.1,0,99.9
c1cc[n+](CCCC[n+]2ccccc2)cc1,0,0,0,0,0,0,-,-,-,-
CCS(=O)(=O)N1CCC(C(=O)NCc2ccco2)CC1,0,0,0,0,0,0,-,-,-,-
COc1ccc(C(=O)Oc2ccc(/C=N/Nc3ccc(Cl)c(C(=O)O)c3)cc2OC)cc1,0,0,0,0,0,0,-,-,-,-
Cc1ccc2sc(NC(=O)CN3C(=O)c4ccccc4C3=O)nc2c1C,0,-95.0,0,0,0,0,0,94.7,0,96.7
O=C(CN1C(=O)c2ccccc2C1=O)Nc1ccc(S(=O)(=O)N2CCOCC2)cc1,0,-97,0,0,0,0,0,99,0,100
COc1ccc(CNc2ccc(C(=O)O)cc2)cc1,0,-95,0,0,0,0,0,99,0,99
CC(C)CC(=O)NC(=S)Nc1sc2c(c1C(N)=O)CCC2,0,0,0,0,0,0,-,-,-,-
COCC(=O)NCCc1ccc(S(N)(=O)=O)cc1,0,0,0,0,0,0,-,-,-,-
Fc1ccc(CSc2nnc(-c3cccs3)o2)cc1,0,-89,0,0,0,0,0,97,0,97
Cc1cc(NS(=O)(=O)c2ccc(CC(C)C)cc2)no1,0,0,0,0,0,0,-,-,-,-
Cc1cc(=O)oc2cc(OCCCC[n+]3ccccc3)ccc12,0,0,0,0,0,0,-,-,-,-
O=C(CSc1n[nH]c(=O)n1C1CC1)Nc1ccc(Cl)c(Cl)c1,0,-83,0,0,0,0,0,88,0,91
CCc1ccc2c(c1)C(c1ccc([N+](=O)[O-])cc1)=NNC(c1ccc(C)cc1)=N2,0,0,0,0,0,0,-,-,-,-
COc1ccc(/C=N/NC(=O)Cn2cnc3ccccc3c2=O)cc1OC,0,-91,0,0,0,0,0,97,0,98
COc1ccc(/C=N/NC(=O)CNC(=O)c2cccs2)cc1,0,0,0,0,0,0,-,-,-,-
Cc1nn(CC(=O)Nc2ccc(C(=O)N3CCCC3)cc2)c(=O)c2ccccc12,0,-83,-,0,0,0,0,94,0,96
O=C(Cn1cnc2ccccc2c1=O)Nc1ccc2c(c1)CCC2,0,-82.6,0,0,0,0,0,98.8,0,99.0
COc1ccc(N2CCN(c3ccc(C(N)=O)cc3[N+](=O)[O-])CC2)cc1,0,0,0,0,0,0,-,-,-,-
O=C(CNC(=O)c1cccs1)N/N=C/c1ccc(Cl)cc1,0,-87.0,0,0,0,0,0,96.4,0,96.5
SMILES,GSK3A inh,AI-2 QS modul,STK33 kinase inh,CR mimetic SO,GSK3B inh,PolyA inhibitor,JMH597 growth,BB721 lum counter,BB721 growth,JMH597 AI-2 mod
COc1ccc(CN=CC2=C(O)CC(C)(C)CC2=O)cc1,0,-80,0,0,0,0,0,88,0,92
CC1CCCCN1CC(=O)Nc1ccccc1Sc1ccccc1 (stereo not given),0,0,0,0,0,0,-,-,-,-
Cc1ccc(Cn2ncn(-c3ccccc3)c2=O)cc1,0,?,0,0,0,0,0,94.8,0,96.6
CSc1ccc(Cl)c(C(=O)Nc2ccc(OCC(N)=O)cc2)c1,0,?,0,0,0,0,0,0,0,0
COC(=O)[C@@]12CCCN1[C@H](c1ccc(-c3cccc(Cl)c3)cc1)[C@H]1C(=O)N(C)C(=O)[C@H]12,0,0,0,-,0,0,-,-,-,-
Cc1ccc(NC(=O)C(=O)c2ccc(C)cc2)cc1,0,-92.6,0,0,0,0,0,97.0,0,97.1
O=C(O)CC(=O)Nc1cc(Cl)ccc1O,0,0,0,0,0,0,-,-,-,-
CC(=O)N1CCC(C(=O)OCc2ccccc2F)(c2ccccc2)CC1,0,0,0,0,0,0,-,-,-,-
N#Cc1cccc(C#N)c1NCC1CCCO1 (stereo not given),0,0,0,0,0,0,-,-,-,-
Cc1cccc(CSc2nnc(-c3ccccn3)n2N)c1,0,-90.4,0,0,0,0,0,91.7,0,94.2
Cc1ccc(NC(=O)c2ccc3nc[nH]c3c2)nc1,0,0,0,0,0,0,-,-,-,-
CCCCn1nc(NC(=O)CC)c2cc3cc(OC)ccc3nc21,0,0,0,0,0,0,-,-,-,-
c1ccc(CSc2nnc(-c3cccs3)o2)cc1,0,-90,0,0,0,0,0,97,0,98
COc1ccc(C(=O)c2sc(Nc3ccccc3)nc2N)cc1,0,0,0,0,0,0,-,-,-,-
COc1cc(/C=N\NC(=O)Cn2nnc3ccccc32)cc(OC)c1OC,0,-87,0,0,0,0,0,93,0,96
N=c1n(CCCOc2ccccc2Cl)c2ccccc2n1CC(N)=O,0,0,0,0,0,0,-,-,-,-
O=C(Nc1cc([N+](=O)[O-])ccc1Cl)c1ccc2c(c1)OCO2,-,0,0,0,0,0,-,-,-,-
CC(=O)NNC(=S)NC(=O)c1ccc(C)cc1,0,0,0,0,0,0,-,-,-,-
COc1ccc(S(=O)(=O)Nc2ccc(Nc3ccccc3)cc2)cc1,0,-97,0,0,0,0,68,100,0,100
